ChEMBL document CHEMBL3272089, “Synthesis and antitumor activity of dihydro-5-azacytidine, a hydrolytically stable analogue of 5-azacytidine” (J Med Chem, 1977)

Key:
[1] = system: L1210; assay: Antitumor activity against mouse L1210 cells allografted in ip dosed mouse assessed as dose required for minimal activity administered qd from day 1 to day 9 post tumor implantation; type: functional; settings: read-out: MED
How it was run: (§1)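 Tumour cells were implanted ip (intracerebrally for IC-L1210), with the compound given in 0.9% saline ip, or orally to nonfasting mice in PO-L1210. Dose–response series each halved the preceding dose, expressed as mg/kg per injection. Activity was read as % increase in life-span (% ILS) over untreated controls, and from this the minimum, optimal and maximum active doses were taken.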

[2] = system: L1210; assay: Antitumor activity against mouse L1210 cells allografted in ip dosed mouse assessed as dose required for minimal activity administered qd from day 1 to day 9 post intracerebral tumor implantation; type: functional; settings: read-out: MED; how it was run: as §1
[3] = system: L1210; assay: Antitumor activity against mouse L1210 cells allografted in ip dosed mouse assessed as change in body weight at optimal dose administered qd on day 1, 5 and 9 post tumor implantation measured on day 5 relative to control; type: functional
How it was run: (§2)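 Mice bearing tumour cells implanted ip (intracerebrally in the IC-L1210 system) got compound in 0.9% saline ip on the stated schedule, or orally to nonfasting animals in the PO-L1210 system. Day-1 dosing, per day, or every 6 h counted from implantation. The value is the difference in average body weight change (g) on day 5 between the optimal-dose group (T) and controls (C).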

[4] = system: P388; assay: Antitumor activity against mouse P388 cells allografted in ip dosed mouse assessed as dose required for maximal activity administered qd from day 1 to day 9 post tumor implantation; type: functional; how it was run: as §1
[5] = system: Mus musculus; assay: Toxicity in ip dosed mouse allografted with mouse L1210 cells assessed as dose required for optimal activity administered qd from day 1 to day 9 post intracerebral tumor implantation; type: organism-based; settings: in vivo; how it was run: as §1
[6] = system: L1210; assay: Antitumor activity against mouse L1210 cells allografted in ip dosed mouse assessed as dose required for minimal activity administered qd on day 1, 5 and 9 post tumor implantation; type: functional; settings: 24 h, read-out: MED; how it was run: as §1
[7] = system: L1210; assay: Antitumor activity against mouse L1210 cells allografted in po dosed mouse assessed as dose required for minimal activity administered qd from day 1 to day 9 post tumor implantation; type: functional; settings: read-out: MED; how it was run: as §1
[8] = system: Mus musculus; assay: Toxicity in ip dosed mouse allografted with mouse B16 cells assessed as dose required for optimal activity administered qd from day 1 to day 9 post tumor implantation; type: organism-based; settings: in vivo; how it was run: as §1
[9] = system: L1210; assay: Antitumor activity against mouse L1210 cells allografted in ip dosed mouse assessed as dose required for maximal activity administered every 6 hrs on day 1, 5 and 9 post tumor implantation; type: functional; how it was run: as §1
[10] = system: B16; assay: Antitumor activity against mouse B16 cells allografted in ip dosed mouse assessed as increase in life span at optimal dose administered qd from day 1 to day 9 post tumor implantation relative to control; type: functional
[11] = system: P388; assay: Antitumor activity against mouse P388 cells allografted in ip dosed mouse assessed as change in body weight at optimal dose administered qd from day 1 to day 9 post tumor implantation measured on day 5 relative to control; type: functional; how it was run: as §2
[12] = system: L1210; assay: Antitumor activity against mouse L1210 cells allografted in ip dosed mouse assessed as increase in life span at optimal dose administered qd from day 1 to day 9 post tumor implantation relative to control; type: functional
How it was run: (§3)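 L1210 leukemia cells implanted ip in mice. Drug given ip in 0.9% saline: day 1 only (QD1); days 1, 5, 9 (Q4D); every 6 h on days 1, 5, 9 (Q4D(Q6H)); or days 1-9 (QD1-9). Dose-response run in twofold steps, dose in mg/kg per injection. % ILS versus untreated controls at the optimal dose. Toxicity taken as test minus control body-weight change on day 5.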

[13] = system: L1210; assay: Antitumor activity against mouse L1210 cells allografted in ip dosed mouse assessed as change in body weight at optimal dose administered every 6 hrs on day 1, 5 and 9 post tumor implantation measured on day 5 relative to control; type: functional; how it was run: as §2
[14] = system: Mus musculus; assay: Toxicity in ip dosed mouse allografted with mouse L1210 cells assessed as dose required for optimal activity administered qd on day 1, 5 and 9 post tumor implantation; type: organism-based; settings: in vivo; how it was run: as §1
[15] = system: Mus musculus; assay: Toxicity in ip dosed mouse allografted with mouse L1210 cells assessed as dose required for optimal activity administered qd on day 1 post tumor implantation; type: organism-based; settings: in vivo; how it was run: as §1
[16] = system: L1210; assay: Antitumor activity against mouse L1210 cells allografted in ip dosed mouse assessed as change in body weight at optimal dose administered qd from day 1 to day 9 post tumor implantation measured on day 5 relative to control; type: functional; how it was run: as §2
[17] = system: Mus musculus; assay: Toxicity in ip dosed mouse allografted with mouse L1210 cells assessed as dose required for optimal activity administered qd from day 1 to day 9 post tumor implantation; type: organism-based; settings: in vivo; how it was run: as §1
[18] = system: L1210; assay: Antitumor activity against mouse L1210 cells allografted in po dosed mouse assessed as change in body weight at optimal dose administered qd from day 1 to day 9 post tumor implantation measured on day 5 relative to control; type: functional; how it was run: as §2
[19] = system: P388; assay: Antitumor activity against mouse P388 cells allografted in ip dosed mouse assessed as dose required for minimal activity administered qd from day 1 to day 9 post tumor implantation; type: functional; settings: read-out: MED; how it was run: as §1
[20] = system: L1210; assay: Antitumor activity against mouse L1210 cells allografted in ip dosed mouse assessed as dose required for maximal activity administered qd from day 1 to day 9 post intracerebral tumor implantation; type: functional; how it was run: as §1
[21] = system: L1210; assay: Antitumor activity against mouse L1210 cells allografted in ip dosed mouse assessed as change in body weight at optimal dose administered qd from day 1 to day 9 post intracerebral tumor implantation measured on day 5 relative to control; type: functional; how it was run: as §2
[22] = system: L1210; assay: Antitumor activity against mouse L1210 cells allografted in ip dosed mouse assessed as increase in life span at optimal dose administered every 6 hrs on day 1, 5 and 9 post tumor implantation relative to control; type: functional; how it was run: as §3
[23] = system: B16; assay: Antitumor activity against mouse B16 cells allografted in ip dosed mouse assessed as change in body weight at optimal dose administered qd from day 1 to day 9 post tumor implantation measured on day 5 relative to control; type: functional; how it was run: as §2
[24] = system: Mus musculus; assay: Toxicity in po dosed mouse allografted with mouse L1210 cells assessed as dose required for optimal activity administered qd from day 1 to day 9 post tumor implantation; type: organism-based; settings: in vivo; how it was run: as §1
[25] = system: Mus musculus; assay: Toxicity in ip dosed mouse allografted with mouse P388 cells assessed as dose required for optimal activity administered qd from day 1 to day 9 post tumor implantation; type: organism-based; settings: in vivo; how it was run: as §1
[26] = system: L1210; assay: Antitumor activity against mouse L1210 cells allografted in ip dosed mouse assessed as dose required for maximal activity administered qd on day 1 post tumor implantation; type: functional; how it was run: as §1
[27] = Therapeutic index, ratio of toxicity in ip dosed mouse allografted with mouse L1210 cells assessed as highest dose required for 40% increase in life span to antitumor activity against mouse L1210 cells allografted in ip dosed mouse assessed as lowest dose required for 40% increase in life span; type: organism-based; settings: in vivo, read-out: TI
How it was run: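 L1210 cells implanted ip in mice. Drug in 0.9% saline given ip once daily on days 1-9 (QD1-9), dose-response with each dose half of the next higher. % ILS measured against untreated controls. Dose-response data were pooled from five QD1-9 experiments. TI = highest dose giving 40% ILS ÷ lowest dose giving 40% ILS.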

[28] = system: L1210; assay: Antitumor activity against mouse L1210 cells allografted in ip dosed mouse assessed as increase in life span at optimal dose administered qd on day 1, 5 and 9 post tumor implantation relative to control; type: functional; how it was run: as §3

SMILES | minimal effective dose [1] [mg/kg] | minimal effective dose [2] [mg/kg] | Activity [3] [g] | MAD [4] [mg/kg] | Activity [5] [mg/kg] | minimal effective dose [6] [mg/kg] | minimal effective dose [7] [mg/kg] | Activity [8] [mg/kg] | MAD [9] [mg/kg] | ILS [10] [%] | Activity [11] [g] | ILS [12] [%] | Activity [13] [g] | Activity [14] [mg/kg] | Activity [15] [mg/kg] | Activity [16] [g] | Activity [17] [mg/kg] | Activity [18] [g] | minimal effective dose [19] [mg/kg] | MAD [20] [mg/kg] | other results
Nc1ncn([C@@H]2O[C@H](CO)[C@@H](O)[C@H]2O)c(=O)n1 [AZACITIDINE] | 0.75 | 0.75 | -1.5 | 3 | 0.75 | 5 | 1.56 | 3 | 5 | 20 | -4.3 | 128 | -1.5 | 10 | 50 | -3 | 3 | -4.1 | 0.75 | 0.75 | Activity [21]: -0.5 g; ILS [22]: 126%; Activity [23]: 1.5 g; Activity [24]: 12.5 mg/kg; Activity [25]: 3 mg/kg; MAD [26]: 100 mg/kg; selectivity ratio [27]: 14; ILS [28]: 94%
Cl.NC1=NC(=O)N([C@@H]2O[C@H](CO)[C@@H](O)[C@H]2O)CN1 | 3.13 | 25 | -4.3 | 200 | 100 | 12.5 | 200 | 100 | 150 | 19 | -4.3 | 116 | -2.5 | 600 | 600 | -3.9 | 100 | -4.4 | 12.5 | 100 | Activity [21]: -1.9 g; ILS [22]: 68%; Activity [23]: -3.3 g; Activity [24]: 400 mg/kg; Activity [25]: 100 mg/kg; MAD [26]: 1600 mg/kg; selectivity ratio [27]: 40; ILS [28]: 96%
